Type in all cases: functional
The subject of experiment [1] is Rattus norvegicus. In words: Heart uptake in percent injected dose/gram (range) was determined in female fischer rat after 1251-labelled compound complexed with bovine serum albumin was injected intravenously after 60 minutes. In a few lines:
(§1)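 Female Fischer 344 rats, 10–12 weeks old (170–200 g), fed and watered ad libitum. ¹²⁵I-labeled fatty acid in 0.5 mL absolute ethanol added dropwise to stirred 6% bovine serum albumin at 40 °C (final ethanol 10%), 0.22-μm filtered, given into a lateral tail vein under ether anesthesia. At set times: ether anesthesia, cervical fracture, organs excised, rinsed, blotted, weighed and gamma counted. Values are % injected dose/g, 3–4 rats per time point.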

The test system of experiment [2] is Rattus norvegicus. In words: Thyroid uptake in percent injected dose/gram (range) was determined in female fischer rat after 1251-labelled compound complexed with bovine serum albumin was injected intravenously after 5 hours. In a few lines:
as §1

For experiment [3], the system named is Rattus norvegicus. In words: Thyroid uptake in percent injected dose/gram (range) was determined in female fischer rat after 1251-labelled compound complexed with bovine serum albumin was injected intravenously after 60 minutes. An outline of the steps: as §1
Experiment [4] relates to Rattus norvegicus. Nature of the experiment: Blood uptake in percent injected dose/gram (range) was determined in female fischer rat after 1251-labelled compound complexed with bovine serum albumin was injected intravenously after 5 hours. An outline of the steps:
as §1

In experiment [5] the test system is Rattus norvegicus. In words: Heart uptake in percent injected dose/gram (range) was determined in female fischer rat after 1251-labelled compound complexed with bovine serum albumin was injected intravenously after 5 minutes. An outline of the steps:
as §1

Experiment [6] relates to Rattus norvegicus. Nature of the experiment: Blood uptake in percent injected dose/gram (range) was determined in female fischer rat after 1251-labelled compound complexed with bovine serum albumin was injected intravenously after 30 minutes. In a few lines:
as §1

Experiment [7] has as its system Rattus norvegicus. In words: Liver uptake in percent injected dose/gram (range) was determined in female fischer rat after 1251-labelled compound complexed with bovine serum albumin was injected intravenously after 5 minutes. An outline of the steps:
as §1

Experiment [8] deals with Rattus norvegicus. Nature of the experiment: Thyroid uptake in percent injected dose/gram (range) was determined in female fischer rat after 1251-labelled compound complexed with bovine serum albumin was injected intravenously after 30 minutes. In a few lines:
as §1

Experiment [9] concerns Rattus norvegicus. In words: Lungs uptake in percent injected dose/gram (range) was determined in female fischer rat after 1251-labelled compound complexed with bovine serum albumin was injected intravenously after 60 minutes. In a few lines:
as §1

For experiment [10], the system named is Rattus norvegicus. In words: Liver uptake in percent injected dose/gram (range) was determined in female fischer rat after 1251-labelled compound complexed with bovine serum albumin was injected intravenously after 5 hours. In a few lines:
as §1

Experiment [11] concerns Rattus norvegicus. In words: Lungs uptake in percent injected dose/gram (range) was determined in female fischer rat after 1251-labelled compound complexed with bovine serum albumin was injected intravenously after 5 hours. In a few lines: as §1
For experiment [12], the system named is Rattus norvegicus. In words: Blood uptake in percent injected dose/gram (range) was determined in female fischer rat after 1251-labelled compound complexed with bovine serum albumin was injected intravenously after 5 minutes. In a few lines:
as §1

Experiment [13] concerns Rattus norvegicus. In words: Heart uptake in percent injected dose/gram (range) was determined in female fischer rat after 1251-labelled compound complexed with bovine serum albumin was injected intravenously after 5 hours. In a few lines: as §1
Experiment [14] deals with Rattus norvegicus. Nature of the experiment: Kidneys uptake in percent injected dose/gram (range) was determined in female fischer rat after 1251-labelled compound complexed with bovine serum albumin was injected intravenously after 60 minutes. An outline of the steps: as §1
The test system of experiment [15] is Rattus norvegicus. In words: Kidneys uptake in percent injected dose/gram (range) was determined in female fischer rat after 1251-labelled compound complexed with bovine serum albumin was injected intravenously after 5 minutes. In a few lines: as §1
In experiment [16] the test system is Rattus norvegicus. Nature of the experiment: Heart uptake in percent injected dose/gram (range) was determined in female fischer rat after 1251-labelled compound complexed with bovine serum albumin was injected intravenously after 30 minutes. An outline of the steps:
as §1

Experiment [17] relates to Rattus norvegicus. Nature of the experiment: Kidneys uptake in percent injected dose/gram (range) was determined in female fischer rat after 1251-labelled compound complexed with bovine serum albumin was injected intravenously after 5 hours. In a few lines:
as §1

For experiment [18], the system named is Rattus norvegicus. In words: Blood uptake in percent injected dose/gram (range) was determined in female fischer rat after 1251-labelled compound complexed with bovine serum albumin was injected intravenously after 60 minutes. In a few lines: as §1
In experiment [19] the test system is Rattus norvegicus. Nature of the experiment: Kidneys uptake in percent injected dose/gram (range) was determined in female fischer rat after 1251-labelled compound complexed with bovine serum albumin was injected intravenously after 30 minutes. An outline of the steps:
as §1

The test system of experiment [20] is Rattus norvegicus. Nature of the experiment: Liver uptake in percent injected dose/gram (range) was determined in female fischer rat after 1251-labelled compound complexed with bovine serum albumin was injected intravenously after 60 min. In a few lines:
as §1

Experiment [21] has as its system Rattus norvegicus. In words: Liver uptake in percent injected dose/gram (range) was determined in female fischer rat after 1251-labelled compound complexed with bovine serum albumin was injected intravenously after 30 minutes. In a few lines: as §1
In experiment [22] the test system is Rattus norvegicus. In words: Lungs uptake in percent injected dose/gram (range) was determined in female fischer rat after 1251-labelled compound complexed with bovine serum albumin was injected intravenously after 5 minutes. An outline of the steps:
as §1

In experiment [23] the test system is Rattus norvegicus. In words: Lungs uptake in percent injected dose/gram (range) was determined in female fischer rat after 1251-labelled compound complexed with bovine serum albumin was injected intravenously after 30 minutes. An outline of the steps: as §1
The test system of experiment [24] is Rattus norvegicus. In words: Thyroid uptake in percent injected dose/gram (range) was determined in female fischer rat after 1251-labelled compound complexed with bovine serum albumin was injected intravenously after 5 minutes. In a few lines: as §1
In experiment [25] the test system is Rattus norvegicus. In words: Thyroid uptake in percent injected dose/gram (range) was determined in female fischer rat after 1251-labelled compound complexed with bovine serum albumin was injected intravenously after 4 hours. An outline of the steps: as §1
For experiment [26], the system named is Rattus norvegicus. Nature of the experiment: Liver uptake in percent injected dose/gram (range) was determined in female fischer rat after 1251-labelled compound complexed with bovine serum albumin was injected intravenously after 4 hours. In a few lines:
as §1

The test system of experiment [27] is Rattus norvegicus. In words: Lungs uptake in percent injected dose/gram (range) was determined in female fischer rat after 1251-labelled compound complexed with bovine serum albumin was injected intravenously after 4 hours. An outline of the steps: as §1
The subject of experiment [28] is Rattus norvegicus. In words: Thyroid uptake in percent injected dose/gram (range) was determined in female fischer rat after 1251-labelled compound complexed with bovine serum albumin was injected intravenously after 60 min. An outline of the steps: as §1
In experiment [29] the test system is Rattus norvegicus. In words: Heart uptake in percent injected dose/gram (range) was determined in female fischer rat after 1251-labelled compound complexed with bovine serum albumin was injected intravenously after 4 hours. An outline of the steps: as §1
In experiment [30] the test system is Rattus norvegicus. Nature of the experiment: Kidneys uptake in percent injected dose/gram (range) was determined in female fischer rat after 1251-labelled compound complexed with bovine serum albumin was injected intravenously after 4 hours. In a few lines: as §1
Experiment [31] deals with Rattus norvegicus. In words: Blood uptake in percent injected dose/gram (range) was determined in female fischer rat after 1251-labelled compound complexed with bovine serum albumin was injected intravenously after 4 hours. An outline of the steps:
as §1

Take `CC(CCCCCCCCCCCCc1ccc(I)cc1)C(=O)O` (racemic): the Activity in the experiment on Rattus norvegicus [1] is listed as 1.52%; with Rattus norvegicus [2], 13.95%; in the experiment with Rattus norvegicus [3] it was 11.5%; in the experiment on Rattus norvegicus [4], 1.07%; with Rattus norvegicus [5], 1.71%; in the experiment with Rattus norvegicus [6], 1.83%. Moreover, the Activity in the experiment on Rattus norvegicus [7] is 7.61%; with Rattus norvegicus [8] it was 5.3%; in the experiment with Rattus norvegicus [9] it was 1.13%; in the experiment with Rattus norvegicus [10], 1.52%; with Rattus norvegicus [11], 0.77%; with Rattus norvegicus [12], 1.8%. Further, the Activity in the experiment with Rattus norvegicus [13] was 0.59%; in the experiment on Rattus norvegicus [14] it was 1.85%; in the experiment with Rattus norvegicus [15] it was 1.68%; with Rattus norvegicus [16], 1.58%; in the experiment with Rattus norvegicus [17], 1.36%; in the experiment on Rattus norvegicus [18], 1.64%. The Activity amounted to 1.95% with Rattus norvegicus [19]; 2.94% in the experiment with Rattus norvegicus [20]; 3.85% in the experiment with Rattus norvegicus [21]; 1.13% with Rattus norvegicus [22]; 1.03% in the experiment with Rattus norvegicus [23]; 7.56% in the experiment with Rattus norvegicus [24].
In the case of `CC(CCCCCCCCCCCCc1ccc(I)cc1)CC(=O)O` (racemic) [IODOFILTIC ACID], the Activity worked out at 4.26% with Rattus norvegicus [1]; 9.69% in the experiment with Rattus norvegicus [25]; 0.95% with Rattus norvegicus [26]; 4.62% in the experiment on Rattus norvegicus [5]; 1.6% in the experiment on Rattus norvegicus [6]; 8.32% in the experiment on Rattus norvegicus [7]. Also, the Activity with Rattus norvegicus [8] worked out at 9.26%; in the experiment with Rattus norvegicus [9] it was 1.21%; with Rattus norvegicus [27], 0.91%; in the experiment with Rattus norvegicus [28] it was 10.66%; in the experiment with Rattus norvegicus [12], 0.71%; in the experiment with Rattus norvegicus [29], 2.27%. For the same compound, the Activity in the experiment with Rattus norvegicus [14] is given as 2.14%; in the experiment on Rattus norvegicus [15], 1.08%; with Rattus norvegicus [16], 3.63%; in the experiment on Rattus norvegicus [18], 1.7%; in the experiment on Rattus norvegicus [30], 1.49%; in the experiment on Rattus norvegicus [19] it was 1.71%. The Activity in the experiment with Rattus norvegicus [20] is on record as 1.92%; in the experiment with Rattus norvegicus [21], 3.66%; in the experiment with Rattus norvegicus [31] it was 1.13%; with Rattus norvegicus [22], 1.45%; in the experiment on Rattus norvegicus [23], 1.15%; with Rattus norvegicus [24] it was 6.78%.
Take `O=C(O)CCCCCCCCCCCCCCc1ccc(I)cc1` [IOCANLIDIC ACID]: the Activity worked out at 2.34% in the experiment with Rattus norvegicus [1]; 8.54% in the experiment on Rattus norvegicus [25]; 1.72% in the experiment with Rattus norvegicus [26]; 7.37% in the experiment with Rattus norvegicus [3]; 2.98% with Rattus norvegicus [5]; 1.5% with Rattus norvegicus [6]. The Activity in the experiment with Rattus norvegicus [7] came to 6.69%; with Rattus norvegicus [8], 10.28%; with Rattus norvegicus [9], 1.29%; in the experiment on Rattus norvegicus [27], 0.97%; with Rattus norvegicus [12], 0.91%; in the experiment with Rattus norvegicus [29], 0.93%. The Activity in the experiment with Rattus norvegicus [14] is on record as 1.05%; with Rattus norvegicus [15], 0.84%; with Rattus norvegicus [16], 2.67%; in the experiment on Rattus norvegicus [18], 1.32%; in the experiment with Rattus norvegicus [30], 0.88%; with Rattus norvegicus [19] it was 1.08%. The Activity in the experiment with Rattus norvegicus [20] was determined as 3.76%; in the experiment with Rattus norvegicus [21], 5.31%; with Rattus norvegicus [31], 0.7%; with Rattus norvegicus [22], 1.26%; with Rattus norvegicus [23], 1.36%; in the experiment with Rattus norvegicus [24], 7.08%.
On to `O=C(O)CCCCCCCCCCCCCc1ccc(I)cc1`, for which the Activity is 1.78% with Rattus norvegicus [1]; 2.56% in the experiment on Rattus norvegicus [3]; 2.72% in the experiment with Rattus norvegicus [5]; 4.82% with Rattus norvegicus [7]; 1.39% in the experiment on Rattus norvegicus [9]; 1.58% with Rattus norvegicus [12]. Besides, the Activity in the experiment on Rattus norvegicus [14] was 1.94%; in the experiment on Rattus norvegicus [15], 1.64%; in the experiment on Rattus norvegicus [18], 1.48%; in the experiment on Rattus norvegicus [20] it was 2.04%; in the experiment on Rattus norvegicus [22], 1.55%; in the experiment with Rattus norvegicus [24], 1.64%.

For the origin of these results see ChEMBL document CHEMBL1122592, “Synthesis and evaluation of radioiodinated terminal p-iodophenyl-substituted alpha- and beta-methyl-branched fatty acids” (1984).
